# Measurements reported in ChEMBL document CHEMBL4261538, “Synthesis and molecular docking studies of xanthone attached amino acids as potential antimicrobial and anti-inflammatory agents” (Medchemcomm, 2017).
# Calls of active or inactive are those of the source. No cut-off for these calls is given here.
# Columns and labels:
# Escherichia coli [1] = assay: Antibacterial activity against Escherichia coli incubated for 24 hrs by microdilution method; assay type: functional
# Klebsiella pneumoniae [2] = assay: Antibacterial activity against Klebsiella pneumoniae at 100 ug/ml incubated for 24 hrs by agar well diffusion method; assay type: functional; settings: read-out: DIZ
# Method in brief: (§1)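 Bacteria grown in nutrient broth at 37 °C for 24 h, then subcultured at room temperature. Compounds dissolved in DMSO at 5 mg mL⁻¹ and 5–20 µL added to 6 mm wells, giving 25, 50, 75, 100 µg per well. Gentamicin was the positive control and DMSO the negative control. Plates held at 37 °C for 24 h, then inhibition zone diameter (mm) measured. Values are means of three determinations.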
# Escherichia coli [3] = assay: Antibacterial activity against Escherichia coli at 50 ug/ml incubated for 24 hrs by agar well diffusion method; assay type: functional; settings: read-out: DIZ; method in brief: as §1
# Klebsiella pneumoniae [4] = assay: Antibacterial activity against Klebsiella pneumoniae incubated for 24 hrs by microdilution method; assay type: functional
# Klebsiella pneumoniae [5] = assay: Antibacterial activity against Klebsiella pneumoniae at 75 ug/ml incubated for 24 hrs by agar well diffusion method; assay type: functional; settings: read-out: DIZ; method in brief: as §1
# Fusarium oxysporum [6] = assay: Antifungal activity against Fusarium oxysporum at 100 ug/ml incubated for 48 hrs by agar well diffusion method; assay type: functional; settings: read-out: DIZ
# Method in brief: (§2)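 Compounds dissolved in DMSO at 5 mg mL⁻¹ and 5–20 µL added to 6 mm wells, giving 25, 50, 75, 100 µg per well. Bavistin was the positive control and DMSO the negative control. Plates incubated at 28 °C for 48 h, then inhibition zone diameter (mm) measured. Values are means of three determinations.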
# Bacillus subtilis [7] = assay: Antibacterial activity against Bacillus subtilis at 50 ug/ml incubated for 24 hrs by agar well diffusion method; assay type: functional; settings: read-out: DIZ; method in brief: as §1
# Bacillus subtilis [8] = assay: Antibacterial activity against Bacillus subtilis at 75 ug/ml incubated for 24 hrs by agar well diffusion method; assay type: functional; settings: read-out: DIZ; method in brief: as §1
# Escherichia coli [9] = assay: Antibacterial activity against Escherichia coli at 75 ug/ml incubated for 24 hrs by agar well diffusion method; assay type: functional; settings: read-out: DIZ; method in brief: as §1
# Bacillus subtilis [10] = assay: Antibacterial activity against Bacillus subtilis incubated for 24 hrs by microdilution method; assay type: functional
# Fusarium oxysporum [11] = assay: Antifungal activity against Fusarium oxysporum at 25 ug/ml incubated for 48 hrs by agar well diffusion method; assay type: functional; settings: read-out: DIZ; method in brief: as §2
# Fusarium oxysporum [12] = assay: Antifungal activity against Fusarium oxysporum at 50 ug/ml incubated for 48 hrs by agar well diffusion method; assay type: functional; settings: read-out: DIZ; method in brief: as §2
# Fusarium oxysporum [13] = assay: Antifungal activity against Fusarium oxysporum incubated for 48 to 72 hrs by microdilution method; assay type: functional
# Method in brief: (§3)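 Sabouraud agar plates inoculated with fungal suspension at 10⁵ CFU mL⁻¹ plus serially diluted compounds and bavistin reference, both in DMSO. Incubated at 25 °C for 48–72 h. MIC is the lowest concentration completely inhibiting growth. Values are means of three determinations.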
# Erythrocyte = assay: Anti-inflammatory activity in human RBC assessed as inhibition of hypotonic solution-induced hemolysis after 10 mins by spectrophotometric method; assay type: functional, cell-based
# Method in brief: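 Human blood (heparinized) washed with 0.9% saline, packed cells made into a 40% v/v stock in isotonic phosphate buffer (154 mM NaCl, 10 mM sodium phosphate, pH 7.4). Stock RBC mixed with hypotonic buffer (50 mM NaCl, 10 mM phosphate, pH 7.4) plus sample at 20–100 µg mL⁻¹.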
# Candida albicans [14] = assay: Antifungal activity against Candida albicans at 75 ug/ml incubated for 48 hrs by agar well diffusion method; assay type: functional; settings: read-out: DIZ; method in brief: as §2
# Staphylococcus aureus [15] = assay: Antibacterial activity against Staphylococcus aureus at 100 ug/ml incubated for 24 hrs by agar well diffusion method; assay type: functional; settings: read-out: DIZ; method in brief: as §1
# Bacillus subtilis [16] = assay: Antibacterial activity against Bacillus subtilis at 100 ug/ml incubated for 24 hrs by agar well diffusion method; assay type: functional; settings: read-out: DIZ; method in brief: as §1
# Fusarium oxysporum [17] = assay: Antifungal activity against Fusarium oxysporum at 75 ug/ml incubated for 48 hrs by agar well diffusion method; assay type: functional; settings: read-out: DIZ; method in brief: as §2
# Aspergillus niger [18] = assay: Antifungal activity against Aspergillus niger incubated for 48 to 72 hrs by microdilution method; assay type: functional; method in brief: as §3
# Escherichia coli [19] = assay: Antibacterial activity against Escherichia coli at 25 ug/ml incubated for 24 hrs by agar well diffusion method; assay type: functional; settings: read-out: DIZ; method in brief: as §1
# Candida albicans [20] = assay: Antifungal activity against Candida albicans at 50 ug/ml incubated for 48 hrs by agar well diffusion method; assay type: functional; settings: read-out: DIZ; method in brief: as §2
# Candida albicans [21] = assay: Antifungal activity against Candida albicans incubated for 48 to 72 hrs by microdilution method; assay type: functional; method in brief: as §3
# Aspergillus niger [22] = assay: Antifungal activity against Aspergillus niger at 100 ug/ml incubated for 48 hrs by agar well diffusion method; assay type: functional; settings: read-out: DIZ; method in brief: as §2
# Klebsiella pneumoniae [23] = assay: Antibacterial activity against Klebsiella pneumoniae at 50 ug/ml incubated for 24 hrs by agar well diffusion method; assay type: functional; settings: read-out: DIZ; method in brief: as §1
# Staphylococcus aureus [24] = assay: Antibacterial activity against Staphylococcus aureus at 25 ug/ml incubated for 24 hrs by agar well diffusion method; assay type: functional; settings: read-out: DIZ; method in brief: as §1
# Bacillus subtilis [25] = assay: Antibacterial activity against Bacillus subtilis at 25 ug/ml incubated for 24 hrs by agar well diffusion method; assay type: functional; settings: read-out: DIZ; method in brief: as §1
# Candida albicans [26] = assay: Antifungal activity against Candida albicans at 100 ug/ml incubated for 48 hrs by agar well diffusion method; assay type: functional; settings: read-out: DIZ; method in brief: as §2
# Escherichia coli [27] = assay: Antibacterial activity against Escherichia coli at 100 ug/ml incubated for 24 hrs by agar well diffusion method; assay type: functional; settings: read-out: DIZ; method in brief: as §1
# Staphylococcus aureus [28] = assay: Induction of cell membrane damage in Staphylococcus aureus assessed as cell content leakage at MIC by spectrophotometric method; assay type: functional, organism-based; settings: TDE = time-dependent effect
# Method in brief: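 Log-phase S. aureus inoculated into 0.1% sterile peptone water, with an untreated control, and held at 37 °C for 0, 30, 60 and 120 min. 1 mL of broth centrifuged and supernatant OD read at 260 nm to measure released DNA. Run in triplicate, repeated three times.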
# Staphylococcus aureus [29] = assay: Antibacterial activity against Staphylococcus aureus at 75 ug/ml incubated for 24 hrs by agar well diffusion method; assay type: functional; settings: read-out: DIZ; method in brief: as §1
# Staphylococcus aureus [30] = assay: Antibacterial activity against Staphylococcus aureus at 50 ug/ml incubated for 24 hrs by agar well diffusion method; assay type: functional; settings: read-out: DIZ; method in brief: as §1
# Klebsiella pneumoniae [31] = assay: Antibacterial activity against Klebsiella pneumoniae at 25 ug/ml incubated for 24 hrs by agar well diffusion method; assay type: functional; settings: read-out: DIZ; method in brief: as §1
# Aspergillus niger [32] = assay: Antifungal activity against Aspergillus niger at 25 ug/ml incubated for 48 hrs by agar well diffusion method; assay type: functional; settings: read-out: DIZ; method in brief: as §2
# Candida albicans [33] = assay: Antifungal activity against Candida albicans at 25 ug/ml incubated for 48 hrs by agar well diffusion method; assay type: functional; settings: read-out: DIZ; method in brief: as §2
# Staphylococcus aureus [34] = assay: Antibacterial activity against Staphylococcus aureus incubated for 24 hrs by microdilution method; assay type: functional
# Aspergillus niger [35] = assay: Antifungal activity against Aspergillus niger at 75 ug/ml incubated for 48 hrs by agar well diffusion method; assay type: functional; settings: read-out: DIZ; method in brief: as §2
# Aspergillus niger [36] = assay: Antifungal activity against Aspergillus niger at 50 ug/ml incubated for 48 hrs by agar well diffusion method; assay type: functional; settings: read-out: DIZ; method in brief: as §2
# Staphylococcus aureus [37] = assay: Induction of cell membrane damage in Staphylococcus aureus assessed as cell content leakage at MIC after 2 hrs by SEM analysis; assay type: functional, organism-based
MIC (Escherichia coli [1]) [µg/mL],MIC (Klebsiella pneumoniae [4]) [µg/mL],MIC (Bacillus subtilis [10]) [µg/mL],MIC (Fusarium oxysporum [13]) [µg/mL],MIC (Aspergillus niger [18]) [µg/mL],SMILES,zone of inhibition at 100 µg/mL (Klebsiella pneumoniae [2]) [mm],zone of inhibition at 50 µg/mL (Escherichia coli [3]) [mm],zone of inhibition at 75 µg/mL (Klebsiella pneumoniae [5]) [mm],zone of inhibition at 100 µg/mL (Fusarium oxysporum [6]) [mm],zone of inhibition at 50 µg/mL (Bacillus subtilis [7]) [mm],zone of inhibition at 75 µg/mL (Bacillus subtilis [8]) [mm],zone of inhibition at 75 µg/mL (Escherichia coli [9]) [mm],zone of inhibition at 25 µg/mL (Fusarium oxysporum [11]) [mm],zone of inhibition at 50 µg/mL (Fusarium oxysporum [12]) [mm],IC50 (Erythrocyte) [µg/mL],zone of inhibition at 75 µg/mL (Candida albicans [14]) [mm],zone of inhibition at 100 µg/mL (Staphylococcus aureus [15]) [mm],zone of inhibition at 100 µg/mL (Bacillus subtilis [16]) [mm],zone of inhibition at 75 µg/mL (Fusarium oxysporum [17]) [mm],zone of inhibition at 25 µg/mL (Escherichia coli [19]) [mm],further results
16,20,17,21,20,CC(C)(C)OC(=O)N[C@@H](Cc1c[nH]c2ccccc12)C(=O)Oc1ccc2c(=O)c3ccccc3oc2c1,41,30,36,40,29,33,37,21,30,24,37,40,39,35,24,zone of inhibition at 50 µg/mL (Candida albicans [20]): 31 mm; MIC (Candida albicans [21]): 19 µg/mL; zone of inhibition at 100 µg/mL (Aspergillus niger [22]): 44 mm; zone of inhibition at 50 µg/mL (Klebsiella pneumoniae [23]): 29 mm; zone of inhibition at 25 µg/mL (Staphylococcus aureus [24]): 22 mm; zone of inhibition at 25 µg/mL (Bacillus subtilis [25]): 23 mm; zone of inhibition at 100 µg/mL (Candida albicans [26]): 42 mm; zone of inhibition at 100 µg/mL (Escherichia coli [27]): 41 mm; Activity (Staphylococcus aureus [28]): Tde; zone of inhibition at 75 µg/mL (Staphylococcus aureus [29]): 35 mm; zone of inhibition at 50 µg/mL (Staphylococcus aureus [30]): 29 mm; zone of inhibition at 25 µg/mL (Klebsiella pneumoniae [31]): 22 mm; zone of inhibition at 25 µg/mL (Aspergillus niger [32]): 24 mm; zone of inhibition at 25 µg/mL (Candida albicans [33]): 24 mm; MIC (Staphylococcus aureus [34]): 18 µg/mL; zone of inhibition at 75 µg/mL (Aspergillus niger [35]): 36 mm; zone of inhibition at 50 µg/mL (Aspergillus niger [36]): 31 mm
20,17,19,23,21,Cl.N[C@@H](Cc1ccc(O)cc1)C(=O)Oc1ccc2c(=O)c3ccccc3oc2c1,37,26,31,41,26,38,34,21,28,32,36,39,40,35,21,zone of inhibition at 50 µg/mL (Candida albicans [20]): 30 mm; MIC (Candida albicans [21]): 23 µg/mL; zone of inhibition at 100 µg/mL (Aspergillus niger [22]): 40 mm; zone of inhibition at 50 µg/mL (Klebsiella pneumoniae [23]): 26 mm; zone of inhibition at 25 µg/mL (Staphylococcus aureus [24]): 23 mm; zone of inhibition at 25 µg/mL (Bacillus subtilis [25]): 23 mm; zone of inhibition at 100 µg/mL (Candida albicans [26]): 39 mm; Activity (Staphylococcus aureus [37]): Active; zone of inhibition at 100 µg/mL (Escherichia coli [27]): 39 mm; zone of inhibition at 75 µg/mL (Staphylococcus aureus [29]): 35 mm; zone of inhibition at 50 µg/mL (Staphylococcus aureus [30]): 27 mm; zone of inhibition at 25 µg/mL (Klebsiella pneumoniae [31]): 21 mm; zone of inhibition at 25 µg/mL (Aspergillus niger [32]): 24 mm; zone of inhibition at 25 µg/mL (Candida albicans [33]): 23 mm; MIC (Staphylococcus aureus [34]): 18 µg/mL; zone of inhibition at 75 µg/mL (Aspergillus niger [35]): 38 mm; zone of inhibition at 50 µg/mL (Aspergillus niger [36]): 31 mm
